Data on one molecule can be found in ChEMBL document CHEMBL1125330, “N-substituted pyrazino[2,3-c][1,2,6]thiadiazine 2,2-dioxides. A new class of diuretics” (J Med Chem, 1992).

Structures are written as SMILES.

For data set [1], the system named is Rattus norvegicus. As to the kind of experiment: Volume of urine 6 hr after the compound was administered 125 mg/kg po in rat. More on the design: dose 125 mg/kg, route oral. In kind it is ADME, organism-based. As to conditions: in vivo. The method in brief: (§1)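 Onset/duration protocol: male Sprague-Dawley rats (HC/CFY, 175-200 g), food and water withdrawn for 18 h before and during the test. Single gavage dose in 1% carboxymethyl cellulose/0.1% Tween 80 (0.5 mL/100 g bw), then distilled water load (2.5 mL/100 g bw po). Two rats per metabolic cage, six pairs per group. Urine collected at 0-1, 1-2, 2-3, 3-4 and 4-6 h; Na+ by flame photometry. Vehicle controls; nonpaired Student t-test.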

The test system of data set [2] is Rattus norvegicus. As to the kind of experiment: Mean sodium excretion in rats when compound administered at 2.5 mg/kg po and vehicle dosed at 9.87 umol/kg. Particulars: in vivo. More on the design: dose 2.5 mg/kg, route oral. Format: ADME, organism-based. The method in brief:
(§2)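 Male Sprague-Dawley rats (HC/CFY, 175-200 g) fasted and water-deprived 18 h before and during the test. Dosed by gavage at 2.5-160 mg/kg in 1% carboxymethyl cellulose/0.1% Tween 80, 0.5 mL/100 g bw. Immediately hydrated with water (2.5 mL/100 g bw, po). Urine collected 6 h in metabolic cages; Na+ and K+ by flame photometry; mean mequiv/6 h/kg bw; nonpaired Student t-test.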

The test system of data set [3] is Rattus norvegicus. As to the kind of experiment: Mean urinary output in rats when compound administered at 40 mg/kg po and vehicle dosed at 157.94 umol/kg. Format: ADME, organism-based, Urine. Details: dose 40 mg/kg, route oral. As to conditions: in vivo. Summed up: (§3)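 Water-loaded male Sprague-Dawley rats (HC/CFY, 175-200 g) fasted and without water for 18 h. Oral gavage of 2.5-160 mg/kg in 1% CMC with 0.1% Tween 80, then distilled water 2.5 mL/100 g po. Urine collected 6 h in metabolic cages, mean output in mL/6 h/kg bw. Unpaired Student t-test against vehicle; dose-response by linear regression.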

For data set [4], the system named is Rattus norvegicus. As to the kind of experiment: Mean potassium excretion in rats when compound administered at 10 mg/kg po and vehicle dosed at 39.48 umol/kg. In kind it is ADME, organism-based. Details: dose 10 mg/kg, route oral. As to conditions: in vivo. Summed up:
(§4)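 Male Sprague-Dawley rats (HC/CFY, 175-200 g), no food or water for 18 h before and during the test. Single gavage dose (2.5-160 mg/kg; vehicle 1% carboxymethyl cellulose/0.1% Tween 80, 0.5 mL/100 g bw), then distilled water 2.5 mL/100 g bw po. Individual metabolic cages, 6 h urine. K+ by flame photometry, Cl- colorimetric, as mequiv/6 h/kg bw; unpaired Student t-test vs control.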

Data set [5] concerns Rattus norvegicus. As to the kind of experiment: Mean Chlorine excretion in rats when compound administered at 20 mg/kg po and vehicle dosed at 78.97 umol/kg. Details: dose 20 mg/kg, route oral. In kind it is ADME, organism-based. As to conditions: in vivo. Summed up: as §4
The test system of data set [6] is Rattus norvegicus. As to the kind of experiment: Post dosing time interval of maximum activity. Format: functional. Summed up: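 Interval of peak activity taken from timed urine collections (0-1, 1-2, 2-3, 3-4, 4-6 h) after a single oral dose in water-loaded fasted rats, […]. Urine volume and Na+ excretion followed over time.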
Data set [7] relates to Rattus norvegicus. As to the kind of experiment: Urinary sodium 6 hr after the compound was administered 125 mg/kg po in rat. Format: ADME, organism-based, Urine. Details: dose 125 mg/kg, route oral. As to conditions: in vivo. The method in brief:
as §1

Data set [8] concerns Rattus norvegicus. As to the kind of experiment: Mean Chlorine excretion in rats when compound administered at 5 mg/kg po and vehicle dosed at 19.74 umol/kg. In kind it is ADME, organism-based. More on the design: dose 5 mg/kg, route oral. As to conditions: in vivo. The method in brief:
as §4

The subject of data set [9] is Rattus norvegicus. As to the kind of experiment: Mean urinary output in rats when compound administered at 160 mg/kg po and vehicle dosed at 631.76 umol/kg. Format: ADME, organism-based, Urine. More on the design: dose 160 mg/kg, route oral. Particulars: in vivo. The method in brief: as §3
The species entered for data set [10] is Rattus norvegicus. As to the kind of experiment: Dose required to produce increase in 50 % in urine production vs control groups. In kind it is functional. The method in brief:
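Male Sprague-Dawley rats (HC/CFY, 175-200 g), fasted and water-deprived 18 h before and during the test. Compound dosed by gavage in 1% carboxymethyl cellulose/0.1% Tween 80, then water load 2.5 mL/100 g bw po. Urine collected 6 h in metabolic cages; Na+ by flame photometry. Effective doses vs vehicle controls derived by linear regression of dose-response data.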

Data set [11] relates to Rattus norvegicus. The data set is described as follows: Volume of urine 2 hr after the compound was administered 125 mg/kg po in rat. Format: ADME, organism-based. More on the design: dose 125 mg/kg, route oral. As to conditions: in vivo. The method in brief:
as §1

In data set [12] the test system is Rattus norvegicus. As to the kind of experiment: Mean sodium excretion in rats when compound administered at 80 mg/kg po and vehicle dosed at 315.88 umol/kg. Format: ADME, organism-based. As to conditions: in vivo. More on the design: dose 80 mg/kg, route oral. Summed up:
as §2

Data set [13] deals with Rattus norvegicus. As to the kind of experiment: Mean potassium excretion in rats when compound administered at 5 mg/kg po and vehicle dosed at 19.74 umol/kg. Details: dose 5 mg/kg, route oral. Format: ADME, organism-based. Particulars: in vivo. The method in brief:
as §2

The test system of data set [14] is Rattus norvegicus. The data set is described as follows: Mean potassium excretion in rats when compound administered at 2.5 mg/kg po and vehicle dosed at 9.87 umol/kg. In kind it is ADME, organism-based. More on the design: dose 2.5 mg/kg, route oral. As to conditions: in vivo. The method in brief: as §4
Data set [15] relates to Rattus norvegicus. As to the kind of experiment: Mean urinary output in rats when compound administered at 10 mg/kg po and vehicle dosed at 39.48 umol/kg. In kind it is ADME, organism-based, Urine. Details: dose 10 mg/kg, route oral. Particulars: in vivo. Summed up:
as §3

The subject of data set [16] is Rattus norvegicus. As to the kind of experiment: Mean urinary output in rats when compound administered at 80 mg/kg po and vehicle dosed at 315.88 umol/kg. Format: ADME, organism-based, Urine. More on the design: dose 80 mg/kg, route oral. As to conditions: in vivo. The method in brief:
as §3

Data set [17] relates to Rattus norvegicus. As to the kind of experiment: Mean Chlorine excretion in rats when compound administered at 80 mg/kg po and vehicle dosed at 315.88 umol/kg. Particulars: in vivo. More on the design: dose 80 mg/kg, route oral. In kind it is ADME, organism-based. The method in brief:
as §4

Data set [18] relates to Rattus norvegicus. As to the kind of experiment: Mean Chlorine excretion in rats when compound administered at 160 mg/kg po and vehicle dosed at 631.76 umol/kg. Format: ADME, organism-based. Details: dose 160 mg/kg, route oral. Particulars: in vivo. The method in brief: as §4
In data set [19] the test system is Rattus norvegicus. As to the kind of experiment: Mean potassium excretion in rats when compound administered at 0 mg/kg po and vehicle dosed at 0 umol/kg. In kind it is ADME, organism-based. More on the design: dose 0 mg/kg, route oral. As to conditions: in vivo. The method in brief: as §4
For data set [20], the system named is Rattus norvegicus. As to the kind of experiment: Mean Chlorine excretion in rats when compound administered at 40 mg/kg po and vehicle dosed at 157.94 umol/kg. More on the design: dose 40 mg/kg, route oral. In kind it is ADME, organism-based. Particulars: in vivo. Summed up:
as §4

Data set [21] deals with Rattus norvegicus. The data set is described as follows: Mean potassium excretion in rats when compound administered at 40 mg/kg po and vehicle dosed at 157.94 umol/kg. Format: ADME, organism-based. More on the design: dose 40 mg/kg, route oral. As to conditions: in vivo. Summed up:
as §2

Data set [22] concerns Rattus norvegicus. As to the kind of experiment: Mean urinary output in rats when compound administered at 2.5 mg/kg po and vehicle dosed at 9.87 umol/kg. Particulars: in vivo. Details: dose 2.5 mg/kg, route oral. Format: ADME, organism-based, Urine. Summed up: as §3
The test system of data set [23] is Rattus norvegicus. As to the kind of experiment: Volume of urine 4 hr after the compound was administered 125 mg/kg po in rat. Details: dose 125 mg/kg, route oral. Format: ADME, organism-based. Particulars: in vivo. The method in brief: as §1

Regarding `Nc1nc(N)c2nc(-c3ccccc3)c(N)nc2n1`, the Urine volume in the data set on Rattus norvegicus [1] was 4.36 mL; with Rattus norvegicus [11], 3.2 mL; in the data set with Rattus norvegicus [23], 1.78 mL. For the same molecule, the results for the Na with Rattus norvegicus [2] and with Rattus norvegicus [12] were 1.69 m equiv 6hr-1 kg-1 (body weight)-1 and 3.37 m equiv 6hr-1 kg-1 (body weight)-1, respectively. For the same molecule, the V is 38.1 ml 6hr-1 (kg of body weight)-1 with Rattus norvegicus [3]; 52 ml 6hr-1 (kg of body weight)-1 in the data set on Rattus norvegicus [9]; 31.13 ml 6hr-1 (kg of body weight)-1 in the data set with Rattus norvegicus [15]; 44.92 ml 6hr-1 (kg of body weight)-1 in the data set on Rattus norvegicus [16]; 31.39 ml 6hr-1 (kg of body weight)-1 with Rattus norvegicus [22]. Also, the K in the data set on Rattus norvegicus [4] is 0.18 m equiv 6hr-1 kg-1 (body weight)-1; in the data set with Rattus norvegicus [13] it was 0.19 m equiv 6hr-1 kg-1 (body weight)-1; in the data set on Rattus norvegicus [14], 0.32 m equiv 6hr-1 kg-1 (body weight)-1; with Rattus norvegicus [19], 0.5 m equiv 6hr-1 kg-1 (body weight)-1; in the data set with Rattus norvegicus [21], 0.18 m equiv 6hr-1 kg-1 (body weight)-1. Besides, the Cl- was 1.83 m equiv 6hr-1 kg-1 (body weight)-1 in the data set on Rattus norvegicus [5]; 1.55 m equiv 6hr-1 kg-1 (body weight)-1 in the data set with Rattus norvegicus [8]; 2.8 m equiv 6hr-1 kg-1 (body weight)-1 in the data set on Rattus norvegicus [17]; 3.05 m equiv 6hr-1 kg-1 (body weight)-1 in the data set on Rattus norvegicus [18]; 2.83 m equiv 6hr-1 kg-1 (body weight)-1 in the data set on Rattus norvegicus [20]. Moreover, the Time in the data set with Rattus norvegicus [6] was determined as 6 h. Further, in the data set with Rattus norvegicus [7], the “Urinary Na+” value amounted to 0.46 m equiv. The same molecule came in with a 50% effective dose (ED50) in the data set listed under Rattus norvegicus [10] of 34.5 mg/kg.
